Assay outcomes from PubChem.
Most compounds without a hit are left out; they make up all but 1.3% or so of the library.
NR2E3 ag-1: NR2E3 (human) agonism; Q9Y5X4; GST-NR2E3/biotin-RetCOR TR-FRET, 1536-well; inhibition of corepressor binding, % at 4.78 µM; 320,000 tested, 0.12% active; AID 2300;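 active = percent inhibition above the cutoff of mean plus 3 SD of all tested compounds, set per screening campaign, cut at about 20% in these data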;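 also: 0% = DMSO wells and 100% = biotin wells as full block of FRET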
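Material: NR2E3–RetCOR corepressor complex / Amount: 1.35 nM GST-NR2E3 / Medium: Tris pH 7.5 / Compound: single nominal compound dose of 4.8 µM / Incubation: 5 h at 4 °C / Technique: TR-FRET, Eu(K)-anti-GST donor, streptavidin-D2 acceptor, ex 340, em 617/671 nm / Read-out basis: percent loss of FRET ratio relative to control wells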
PP5 primary: PP5 (human) phosphatase inhibition; inhibition, % at 6.7 µM; purified PP5c, OMFP substrate fluorescence; P53041; 320,000 tested, 0.18% active; AID 1987;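 active = inhibition above the campaign's mean inhibition across all tested compounds plus 3 SD, cut at about 9.5% in these data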;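 also: 0% = DMSO only and 100% = 100 µM cantharidin control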
Target sequence (P53041 whole entry, looked up): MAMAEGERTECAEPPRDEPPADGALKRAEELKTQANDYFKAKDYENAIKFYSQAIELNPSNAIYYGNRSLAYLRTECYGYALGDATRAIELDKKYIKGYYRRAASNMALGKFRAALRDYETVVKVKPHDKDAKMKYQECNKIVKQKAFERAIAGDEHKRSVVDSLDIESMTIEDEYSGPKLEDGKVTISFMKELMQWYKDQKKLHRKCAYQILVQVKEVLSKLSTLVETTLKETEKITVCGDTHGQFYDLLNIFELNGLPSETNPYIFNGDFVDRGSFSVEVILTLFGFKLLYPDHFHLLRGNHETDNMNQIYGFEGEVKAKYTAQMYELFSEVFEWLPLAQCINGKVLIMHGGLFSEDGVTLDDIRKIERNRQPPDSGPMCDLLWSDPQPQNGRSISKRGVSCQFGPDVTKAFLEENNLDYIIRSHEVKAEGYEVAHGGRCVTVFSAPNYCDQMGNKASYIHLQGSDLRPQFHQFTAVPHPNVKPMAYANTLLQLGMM
PP1 inh: counter-screen for PP5 inhibitors: inhibitors of human PP1-alpha; purified PP1alpha, OMFP fluorescence; AID 2235; P62136; 320,000 tested, 0.9% active; inhibition, % at 6.7 µM;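 active = inhibition above the mean inhibition of all tested compounds plus 3 SD, computed separately for each screening campaign, cut at about 15% in these data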
NR2E3 ag-2: human photoreceptor-specific nuclear receptor agonism | Q9Y5X4 | CHO-S Gal4-NCOR/VP16-NR2E3 two-hybrid, luciferase | inhibition of corepressor binding, % at 3.98 µM | 360,000 tested, 0.35% active;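 active = inhibition above the mean of all tested compounds plus 3 SD, cut at about 70% in these data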;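 also: 0% = DMSO with NR2E3 transfected cells and 100% = cells lacking NR2E3 construct; higher means lower luciferase signal from less NR2E3 corepressor binding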
PP1 confirm: confirmation of human PP1 phosphatase inhibitors; shares compounds with PP1 inh; purified PP1alpha, OMFP substrate fluorescence; inhibition, % at 6.7 µM; 1,900 tested, 52% active; AID 2358;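 active = mean PP1 inhibition above a set limit taken from the earlier primary screen, cut at about 15% in these data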
PP5 counter: PP5 phosphatase inhibition, counter-screen for PP1 inhibitors | shares compounds with PP1 inh | purified PP5c, OMFP fluorescence | inhibition, % at 6.7 µM | 1,900 tested, 4% active | AID 2360;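 active = mean PP5 inhibition over triplicate wells above about 9.5% taken from the earlier PP1 screen, limit read from the data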
Active calls of the source: *; · = no result shown.

SMILES	NR2E3 ag-1	PP5 primary	PP1 inh	NR2E3 ag-2	PP1 confirm	PP5 counter
O=C(N/N=C/c1cc2ccccc2nc1Cl)/C(=C/c1cccs1)NC(=O)c1ccccc1	-2	1	18*	-20	7	-1
Cc1ccc(S(=O)(=O)NC(=O)c2ccc(F)cc2)c(C)c1	3	1	1	4	·	·
CC1(C)COC(c2ccc(F)c([N+](=O)[O-])c2)=N1	0	1	-5	21	·	·
COc1cccc(C2C(C(=O)c3cc4cccc(OC)c4o3)=C(O)C(=O)N2c2cc(C)on2)c1OC (centres undefined)	14	4	11	-52	·	·
Cc1cc(/C=C2\C(=N)N3N=C(C(C)C)SC3=NC2=O)c(C)n1Cc1ccccc1	3	2	2	-4	·	·
CCc1nc2c(OCCOc3ccc(F)cc3)cccn2c1N(C)C(=O)CC(C)C	·	·	·	16	·	·
O=C(c1ccc(-n2cncn2)c2ccoc12)N1CCOCC1	·	·	·	5	·	·
Cc1cccc(N2CCN(C(=O)CCc3nc4ccccc4c(=O)[nH]3)CC2)c1C	·	·	·	-44	·	·
Cc1cc(Cl)ccc1NC(=S)NCCC(c1ccccc1)c1ccccc1	4	-1	18*	22	-2	1
Cc1csc2nc(O)c(C(=O)NCCCc3ccccc3)c(=O)n12	-2	1	20*	-9	13	-5
COc1ccc(CNC(=S)Nc2cc(OC)ccc2OC)cc1	4	2	63*	-7	-3	-5
Cc1ccc(S(=O)(=O)N2CCC(=O)N(C(COCc3cccc(C(F)(F)F)c3)Cc3ccccc3)CC2)cc1 (centres undefined)	0	7	20*	11	3	-1
COc1ccc(C[C@H]2CN3C(=NC[C@@H]3Cc3ccc(O)cc3)N2C[C@H](C)NC(=O)c2ccc(C)c(Br)c2)cc1	-2	3	18*	21	10	-4
COc1cccc(N(C(=O)CS(=O)CC(=O)Nc2ccc(F)cc2)C(C(=O)NC2CCCCC2)c2cccs2)c1 (centres undefined)	1	1	20*	13	28*	0
Cc1nc(Nc2cnc(/C=C/c3cc(C(=O)Nc4cccc(C(F)(F)F)c4)ccc3C)cn2)cc(N2CCNCC2)n1	-2	2	23*	·	-6	-2
COCCNC(=O)C1(C)CCCN(C(=O)c2ccc(OC)c(OC)c2)C1 (centres undefined)	·	·	·	14	·	·
Cc1ccc2nc(-c3ccccn3)c(N)n2c1	·	·	·	-30	·	·
COc1ccc(C2C(C(=O)c3ccco3)=C(O)C(=O)N2CCc2ccccc2)cc1OC (centres undefined)	6	1	30*	-6	29*	-2
O=C(NCc1cccs1)c1ccc2sc([C@@H]3O[C@H](CO)[C@H](O)[C@H](O)[C@H]3O)nc2c1	·	·	·	40	·	·
COc1cc(CNCC2CCCO2)ccc1OCC(N)=O (centres undefined)	-1	0	3	7	·	·
Cc1sc2nc(CN3CCCC3)nc(N3CCN(S(=O)(=O)c4cccc(F)c4)CC3)c2c1C	-1	3	19*	-12	3	-2
Cc1cc(C)c2sc(NNC(=O)c3ccc(S(=O)(=O)N4CCc5ccccc5C4)cc3)nc2c1	2	4	24*	0	37*	-2
CC1CCN(S(=O)(=O)c2ccc(C(=O)Nc3nnc(C4CC4)o3)cc2)CC1	2	2	23*	1	23*	6
COC(=O)c1ccc(C2/C(=C(\O)c3ccc(OC)c(C)c3)C(=O)C(=O)N2c2cc(C)on2)cc1 (centres undefined)	9	2	19*	23	16*	-6
Cc1ccccc1OCCCN1C(=O)C(=O)c2cccc(C)c21	1	1	21*	-28	11	2
SMILES	NR2E3 ag-1	PP5 primary	PP1 inh	NR2E3 ag-2	PP1 confirm	PP5 counter
Cc1cccc(C)c1NC(=O)CNC(=O)c1ccc(NS(=O)(=O)c2ccc3[nH]c(=O)[nH]c3c2)cc1	-3	-1	93*	-4	0	-3
C#CCOCCOCCOCCNc1nc(N2CCN(C(=O)CCCCCCCCCCNC(=O)Cn3cc(CCCCCN)nn3)CC2)nc(N2CCN(C(=O)CCCCCCCCCCNC(=O)[C@H]([C@@H](C)CC)n3cc(CCCCCN)nn3)CC2)n1	-4	3	46*	-2	35*	-1
COc1ccc(OC)c(NC(=S)NCc2ccc(S(N)(=O)=O)cc2)c1	2	1	-3	1	·	·
CCCC(=O)NC(c1ccc(C)cc1)c1ccc2cccnc2c1O (centres undefined)	6	2	23*	-21	18*	-3
O=C(NCc1ccco1)C(c1cccs1)N(Cc1ccccc1)C(=O)Cn1nnc2ccccc21 (centres undefined)	4	2	0	-21	·	·
CCn1nc(C)c(NC(=O)/C=C/c2cnn(C)c2C)c1C	1	-1	-2	2	·	·
COc1ccc(-c2[nH]c(-c3ccccc3)nc2SCC(=O)Nc2nccs2)cc1	4	5	3	4	·	·
C#CCOCCOCCOCCNc1nc(N2CCN(C(=O)[C@H](Cc3cc4ccccc4[nH]3)n3cc([C@@H](N)C(C)CC)nn3)CC2)nc(N2CCN(C(=O)[C@H](Cc3cc4ccccc4[nH]3)n3cc([C@@H](N)Cc4ccc(O)cc4)nn3)CC2)n1 (some centres undefined)	2	8	84*	·	78*	5
CCOC(=O)c1cnc(-n2[nH]c(C)c(Cc3ccccc3)c2=O)[nH]c1=O	0	0	28*	-14	15	-4
O=S1(=O)N[C@@H](Cc2ccccc2)COc2cc(N3CCC[C@@H]3CO)ccc21	·	·	·	-8	·	·
CCC[n+]1c2ccccc2cc2ccccc21	-5	-4	25*	-1	20*	1
O=C(CSc1nc2ccc(NC(=O)CSc3nnnn3-c3ccccc3)cc2s1)Nc1ccccc1	3	3	20*	11	26*	-2
OC(c1ccccc1)(c1nc(-c2ccccc2)cs1)C(F)(F)F (centres undefined)	·	·	·	-39	·	·
O=C(Nc1ccc(N2CCOCC2)cc1)c1ccc2nc(-c3ccco3)c(-c3ccco3)nc2c1	0	2	-3	-14	·	·
Cc1ccc(/C(O)=C2/C(=O)C(=O)N(c3ccccn3)C2c2cccc([N+](=O)[O-])c2)cc1 (centres undefined)	4	0	18*	-22	9	-5
CC(=O)OCCCN1c2ccccc2Nc2nnc(-c3ccccc3)cc21	0	0	29*	-99	28*	-3
COc1ccc(Cl)cc1C(=O)NC(=S)Nc1cc(-c2nc3ccccc3[nH]2)ccc1C	2	3	3	-109	·	·
Cc1ccc(C)c(S(=O)(=O)N2CCC(c3nc4c(nnn4Cc4ccc(F)cc4)c(=O)[nH]3)CC2)c1	1	4	18*	3	7	1
CCNC(=O)C1CCCN(C(=O)c2cccc(C(F)(F)F)c2)CC1 (centres undefined)	·	·	·	-18	·	·
CC(=O)Nc1cccc(-c2ccnc3c2CC(C(=O)NCc2ccc(N4CCN(C)CC4)cc2)O3)c1 (centres undefined)	·	·	·	-16	·	·
Cc1cccc(NC(=O)CS(=O)CC(=O)Nc2cnc3ccccc3c2)c1C (centres undefined)	-2	-1	-1	-35	·	·
CSCCC(C(=O)Nc1c(C)cccc1C)N1CCC(Cc2ccccc2)CC1 (centres undefined)	·	·	·	7	·	·
